Values after ≈ are worked out from the molar mass of the structure shown. Active and inactive are the calls of the source.
Key:
[1] = target: T1, Growth hormone secretagogue receptor type 1 (Homo sapiens, UniProt Q92847); experiment: Displacement of [125I-His9]-ghrelin from human GRLN receptor by radioligand binding assay
Summary of the method: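 Competitive binding on isolated membranes expressing GRLN, with 125I-His-9 octanoylated ghrelin as radioligand.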

[2] = target: T1, Growth hormone secretagogue receptor type 1; experiment: Agonist activity at human GRLN receptor expressed in HEK293 cells assessed as calcium binding by Ca2+ bioluminescence aequorin assay; format: functional, cell-based
Summary of the method: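 HEK-293 cells expressing human GRLN. Ca2+ bioluminescence read out by aequorin. Duplicate samples, maximum tolerated interassay variability ±10%. Full agonism defined as maximal response >70% of that of octanoylated human ghrelin.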

[3] = Clearance in Sprague-Dawley rat at 2 m/kg, iv; format: ADME, organism-based; settings: in vivo
[4] = Volume of distribution at steady state in Sprague-Dawley rat at 2 m/kg, iv; format: ADME, organism-based; settings: in vivo, read-out: Vdss
[5] = Elimination half life in Sprague-Dawley rat at 2 m/kg, iv; format: ADME, organism-based; settings: in vivo, read-out: beta t1/2
Rattus norvegicus [6] = experiment: Induction of gastric emptying in overnight-fasted iv dosed Wistar rat measured after 15 mins by […] analysis; format: functional, organism-based, Stomach
Summary of the method: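 Overnight-fasted male Wistar rats (200 ± 20 g), N = 5 per point. Compound given IV in 9% 2-hydroxypropyl-β-cyclodextrin together with an oral 2% methylcellulose meal containing 0.05% phenol red (2 mL). Sacrifice 15 min later; phenol red left in stomach read at 560 nm. […] Metoclopramide positive control at 10 mg/kg IV.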

Rattus norvegicus [7] = experiment: Induction of gastric emptying in overnight-fasted po dosed Wistar rat administered 30 mins prior methylcellulose meal by […] analysis; format: functional, organism-based; settings: Stomach
[8] = Aqueous solubility of the compound; format: physicochemical
[9] = Oral bioavailability in Sprague-Dawley rat at 8 mg/kg; settings: in vivo
[10] = Cmax in Sprague-Dawley rat at 8 mg/kg, po; format: ADME, organism-based; design: dose 8 mg/kg, route oral; settings: in vivo
Summary of the method: (§1)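 Male Sprague−Dawley rats (250 ± 20 g), 3 per compound in a single experiment, gavage 8 mg/kg in physiological saline. Blood taken at 12 time points over 6 h into K3EDTA tubes. Plasma stored at −20 °C, assayed by LC-MS/MS, noncompartmental analysis.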

[11] = AUC (0 to infinity) in Sprague-Dawley rat at 8 mg/kg, po; format: ADME, organism-based; design: time infinity, dose 8 mg/kg, route oral; settings: plasma; summary of the method: as §1
[12] = Dissociation constant, pKa of the compound; format: physicochemical
[13] = target: T1, Growth hormone secretagogue receptor type 1; experiment: Partial agonist activity at GRLN receptor at 3 uM by aequorin assay; format: functional
Summary of the method: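 Aequorin Ca2+ bioluminescence in HEK-293 cells expressing human GRLN. Response at a 3 μM test concentration expressed relative to the maximal response to octanoylated human ghrelin.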

[14] = Half life in human liver microsomes; format: ADME, Microsome
[15] = Drug metabolism in rat liver microsomes after 15 mins; format: ADME, Microsome; settings: read-out: Drug metabolism
[16] = Permeability across serosal to mucosal side human Caco2 cells; format: ADME, cell-based; settings: Caco-2, read-out: permeability
[17] = Permeability across mucosal to serosal side in human Caco2 cells; format: ADME, cell-based; settings: Caco-2, read-out: permeability

T1 sequence (Q92847 whole entry): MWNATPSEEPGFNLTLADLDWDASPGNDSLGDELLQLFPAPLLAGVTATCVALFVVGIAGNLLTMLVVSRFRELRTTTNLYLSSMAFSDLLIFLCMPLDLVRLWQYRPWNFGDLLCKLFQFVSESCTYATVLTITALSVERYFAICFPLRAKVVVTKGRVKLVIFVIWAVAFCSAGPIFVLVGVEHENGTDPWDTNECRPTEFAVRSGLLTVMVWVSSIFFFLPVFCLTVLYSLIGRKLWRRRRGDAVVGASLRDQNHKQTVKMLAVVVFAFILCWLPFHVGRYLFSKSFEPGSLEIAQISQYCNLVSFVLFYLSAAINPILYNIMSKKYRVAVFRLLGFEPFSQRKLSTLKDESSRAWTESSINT

| Ki [1] [nM] | EC50 [2] [nM] | SMILES | further results |
| --- | --- | --- | --- |
| 7 | 11 | C[C@@H]1C(=O)N[C@H](Cc2ccc(C(F)(F)F)cc2)C(=O)NCCCc2ccccc2OCCN[C@@H](C2CC2)C(=O)N1C |  |
| 35 |  | CC[C@H]1NC(=O)[C@H]([C@@H](C)CC)NC[C@@H](C)Oc2ccccc2CCCNC(=O)[C@@H](Cc2ccccc2)NC1=O |  |
| 81 |  | CC[C@H](C)[C@@H]1NCCCc2ccccc2CCCNC(=O)[C@@H](Cc2ccccc2)NC(=O)[C@@H](C)N(C)C1=O |  |
| 500 |  | CCC[C@@H]1NCCOc2ccccc2CCCNC(=O)[C@@H](Cc2ccccc2)NC(=O)[C@@H](C)NC1=O |  |
| 380 |  | CC[C@H](C)[C@@H]1NC[C@@H](C)Oc2ccccc2CCCNC(=O)[C@@H](Cc2ccccc2)NC(=O)[C@@H](C(C)C)NC1=O |  |
| 25 |  | CC(C)C[C@@H]1NCCOc2ccccc2CCCNC(=O)[C@@H](Cc2ccccc2)NC(=O)[C@@H](C)N(C)C1=O |  |
| 1500 |  | CC[C@H](C)[C@@H]1NCCCCCCCCNC(=O)[C@@H](Cc2ccccc2)NC(=O)[C@@H](C)N(C)C1=O |  |
| 580 |  | CCC[C@@H]1NCCOc2ccccc2CCCNC(=O)[C@@H](Cc2ccccc2)NC(=O)[C@H](C)N(C)C1=O |  |
| 43 |  | CC[C@H](C)[C@@H]1NCCOc2ccccc2CCCNC(=O)[C@@H](CCc2ccccc2)NC(=O)[C@@H](C)N(C)C1=O |  |
| 6.4 |  | CC[C@H](C)[C@@H]1NCCOc2ccccc2CCCNC(=O)[C@@H](Cc2ccccc2)NC(=O)[C@@H](C)N(C)C1=O |  |
| 160 | 310 | CC[C@H](C)[C@@H]1NCCCC/C=C/CCNC(=O)[C@@H](Cc2ccccc2)NC(=O)[C@@H](C)N(C)C1=O (mixture of isomers) |  |
| 78 | 360 | CC[C@H](C)[C@@H]1NCCCc2ccccc2CCCCNC(=O)[C@@H](Cc2ccccc2)NC(=O)[C@@H](C)N(C)C1=O |  |
| 210 | 530 | CC[C@H](C)[C@@H]1NCCOc2ccccc2CCNC(=O)[C@@H](Cc2ccccc2)NC(=O)[C@@H](C)N(C)C1=O |  |
| 34 |  | C[C@@H]1CN[C@@H](C2CC2)C(=O)N(C)[C@H](C)C(=O)N[C@H](Cc2ccccc2)C(=O)NCCCc2ccccc2O1 | clearance [3]: 25 mL/min/kg; Vd [4]: 1.3 L/kg; half-life [5]: 32 min |
| 56 | 26 | C[C@@H]1C(=O)N[C@H](Cc2ccc(F)cc2)C(=O)NCCCc2ccccc2O[C@@H](C)CN[C@@H](C2CC2)C(=O)N1C |  |
| 0.9 | 85 | C[C@@H]1C(=O)N[C@H](Cc2ccc(F)cc2)C(=O)NCCCc2cccc3c2O[C@H](CC3)CN[C@@H](C2CC2)C(=O)N1C | clearance [3]: 13 mL/min/kg; Vd [4]: 1.1 L/kg; half-life [5]: 59 min |
| 9 | 760 | CC1COc2ccccc2CCCNC(=O)[C@@H](Cc2ccc(F)cc2)NC(=O)[C@@H](C)N(C)C(=O)[C@H](C2CC2)N1 (mixture of isomers) |  |
| 0.38 | 49 | C[C@@H]1CN[C@@H](C2CCCCC2)C(=O)N(C)[C@H](C)C(=O)N[C@H](Cc2ccc(F)cc2)C(=O)NCCCc2ccccc2O1 | solubility [8]: ≤ 10 µg/mL; clearance [3]: 43 mL/min/kg; Vd [4]: 4.7 L/kg; half-life [5]: 74 min |
| 0.35 | 20 | CC[C@H](C)[C@@H]1NCCOc2ccccc2CCCNC(=O)[C@@H](Cc2ccc(Cl)cc2)NC(=O)[C@@H](C)N(C)C1=O | EC50 (Rattus norvegicus [6]): 0.39 mg/kg; bioavailability [9]: 3%; Cmax [10]: 60 nM; half-life [14]: 5 min; Activity (Rattus norvegicus [7]): inactive; metabolised at […] [15]: 86%; AUC(0-inf) [11]: 0.0585 µM·h; Papp B→A [16]: 15 ×10⁻⁶ cm/s; Vd [4]: 3.2 L/kg; Papp A→B [17]: 14 ×10⁻⁶ cm/s; half-life [5]: 33 min |
| 400 |  | CCCC[C@H]1NC(=O)CN(C)C(=O)[C@H](CCC)NCCOc2ccccc2CCCNC1=O |  |
| > 10000 |  | CCC[C@H](NCCOc1ccccc1/C=C/CNC(C)=O)C(=O)N(C)CC(=O)N[C@H](Cc1ccccc1)C(N)=O |  |
| 21 |  | C[C@@H]1C(=O)N[C@H](Cc2cccc(F)c2)C(=O)NCCCc2ccccc2OCCN[C@@H](C2CC2)C(=O)N1C |  |
| 68 |  | CCC[C@@H]1NCCOc2ccccc2CCCNC(=O)[C@@H](Cc2ccccc2)NC(=O)CN(C)C1=O |  |
| 1100 |  | CN1CC(=O)N[C@H](Cc2ccccc2)C(=O)NCCCc2ccccc2OCCN[C@@H](CCCCN)C1=O |  |

Continued, compound first:

| SMILES | Ki [1] [nM] | EC50 [2] [nM] | further results |
| --- | --- | --- | --- |
| CCC[C@@H]1NCCOc2ccccc2CCCNC(=O)[C@@H](Cc2ccc(O)cc2)NC(=O)CN(C)C1=O | 120 | 39 |  |
| C[C@@H]1C(=O)N[C@H](Cc2ccc(F)cc2)C(=O)NCCCc2cccc3c2O[C@@H](CC3)CN[C@@H](C2CC2)C(=O)N1C | 19 |  |  |
| C[C@@H]1C(=O)N[C@H](Cc2ccccc2F)C(=O)NCCCc2ccccc2OCCN[C@@H](C2CC2)C(=O)N1C | 6.2 |  |  |
| C[C@@H]1C(=O)N[C@H](Cc2ccc(F)cc2)C(=O)NCCCc2ccccc2OCCN[C@@H](C2CC2)C(=O)N1C | 7.3 |  | clearance [3]: 72 mL/min/kg; Vd [4]: 1.4 L/kg; half-life [5]: 14 min |
| CCCCCCCC(=O)OC[C@H](NC(=O)CNC(=O)[C@@H](N)CCCNC(=N)N)C(=O)N[C@@H](CO)C(=O)N[C@@H](Cc1ccccc1)C(=O)N[C@@H](CC(C)C)C(=O)N[C@@H](CO)C(=O)N1CCC[C@H]1C(=O)N[C@@H](CCC(=O)O)C(=O)N[C@@H](Cc1cnc[nH]1)C(=O)N[C@@H](CCC(N)=O)C(=O)N[C@@H](CCCCN)C(=O)N[C@@H](C)C(=O)N[C@@H](CCC(N)=O)C(=O)N[C@@H](CCC(N)=O)C(=O)N[C@@H](CCCNC(=N)N)C(=O)N[C@@H](CCCCN)C(=O)N[C@@H](CCC(=O)O)C(=O)N[C@@H](CO)C(=O)N[C@@H](CCCCN)C(=O)N[C@@H](CCCCN)C(=O)N1CCC[C@H]1C(=O)N1CCC[C@H]1C(=O)N[C@@H](C)C(=O)N[C@@H](CCCCN)C(=O)N[C@@H](CC(C)C)C(=O)N[C@@H](CCC(N)=O)C(=O)N1CCC[C@H]1C(=O)O [GHRELIN] |  |  | EC50 (Rattus norvegicus [6]): 0.04 mg/kg; Activity (Rattus norvegicus [7]): inactive |
| CCC[C@@H]1NCCOc2ccccc2CCCNC(=O)[C@H](Cc2ccccc2)NC(=O)CN(C)C1=O | 380 |  |  |
| CCC[C@@H]1NC[C@@H](C)Oc2ccccc2CCCNC(=O)[C@@H](Cc2ccc(F)cc2)NC(=O)[C@@H](C)N(C)C1=O | 34 |  | solubility [8]: 100 µg/mL (≈ 185 µM); clearance [3]: 41 mL/min/kg; Vd [4]: 1.7 L/kg; half-life [5]: 29 min |
| C[C@@H]1CN[C@@H](C2CC2)C(=O)N(C)[C@H](C)C(=O)N[C@H](Cc2ccc(Cl)cc2)C(=O)NCCCc2ccccc2O1 | 15 | 18 | EC50 (Rattus norvegicus [6]): 0.84 mg/kg; bioavailability [9]: 22%; Cmax [10]: 670 nM; clearance [3]: 24 mL/min/kg; AUC(0-inf) [11]: 1.23 µM·h; Vd [4]: 1.4 L/kg; half-life [5]: 41 min |
| CC[C@H](C)[C@@H]1NC[C@@H](C)Oc2ccccc2CCCNC(=O)[C@@H](Cc2ccc(F)cc2)NC(=O)[C@@H](C)N(C)C1=O | 32 |  | solubility [8]: 100 µg/mL (≈ 180 µM); clearance [3]: 40 mL/min/kg; Vd [4]: 2.5 L/kg; half-life [5]: 44 min |
| CC(C)[C@@H]1NC[C@@H](C)Oc2ccccc2CCCNC(=O)[C@@H](Cc2ccc(F)cc2)NC(=O)[C@@H](C)N(C)C1=O | 104 |  | clearance [3]: 40 mL/min/kg; Vd [4]: 2 L/kg; half-life [5]: 34 min |
| CC[C@H](C)[C@@H]1NCCCc2ccccc2CCNC(=O)[C@@H](Cc2ccccc2)NC(=O)[C@@H](C)N(C)C1=O | 400 |  |  |
| C[C@@H]1C(=O)N[C@H](Cc2ccccc2)C(=O)NCCCc2ccccc2OCCN[C@@H](C2CC2)C(=O)N1C | 4.4 | 23 | pKa [12]: 6.72 |
| CCC[C@@H]1NCCOc2ccccc2CCCNC(=O)[C@@H](Cc2ccccc2)NC(=O)[C@@H](C)N(C)C1=O | 16 | 40 | pKa [12]: 6.45 |
| CN1CC(=O)N[C@H](Cc2ccccc2)C(=O)NCCCc2ccccc2OCCN[C@@H](Cc2ccccc2)C1=O | 670 |  |  |
| C[C@@H]1CN[C@@H](C2CC2)C(=O)N(C)[C@H](C)C(=O)N[C@H](Cc2ccc(F)cc2)C(=O)NCCCc2ccc(F)cc2O1 | 61 |  | EC50 (Rattus norvegicus [6]): 1.38 mg/kg; bioavailability [9]: 15%; Cmax [10]: 750 nM; clearance [3]: 9 mL/min/kg; AUC(0-inf) [11]: 2.08 µM·h; Vd [4]: 0.9 L/kg; half-life [5]: 66 min |
| C[C@@H]1C(=O)N[C@H](Cc2ccc(F)cc2)C(=O)NCCCc2ccccc2OC(C)(C)CN[C@@H](C2CC2)C(=O)N1C | 12 |  | Activity [13]: 40% |
| Cc1ccc(C[C@H]2NC(=O)[C@@H](C)N(C)C(=O)[C@H](C3CC3)NCCOc3ccccc3CCCNC2=O)cc1 | 5 | 8.2 |  |
| CCC[C@H]1NCCOc2ccccc2CCCNC(=O)[C@@H](Cc2ccccc2)NC(=O)CN(C)C1=O | 1200 |  |  |
| C[C@@H]1C(=O)N[C@H](Cc2ccc(F)cc2)C(=O)NCCCc2cc(F)ccc2OCCN[C@@H](C2CC2)C(=O)N1C | 58 |  |  |

Reference: ChEMBL document CHEMBL1921692 (J Med Chem, 2011)
